Data as given in ChEMBL document CHEMBL2417544, “Design, synthesis and biological evaluation of azithromycin glycosyl derivatives as potential antibacterial agents” (2013).
≈ marks a conversion by molar mass, not a printed value.

Tests used:
Assay type in all cases: functional
Streptococcus pneumoniae [1] = assay: Ratio of erythromycin A MIC80 to compound MIC80 for Streptococcus pneumoniae 746
Outline: (§1)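 Ratio of the reference macrolide's MIC80 (azithromycin or erythromycin A, tested in parallel) to the compound's MIC80. Both come from the same NCCLS broth dilution run: DMSO stocks serially diluted in medium, inoculated, 35 °C. MIC80 is the first well with about 80% lower growth than the drug-free control. Triplicate tests, means used.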

Streptococcus pneumoniae [2] = assay: Ratio of azithromycin MIC80 to compound MIC80 for Streptococcus pneumoniae 943; outline: as §1
Streptococcus pneumoniae [3] = assay: Ratio of erythromycin A MIC80 to compound MIC80 for Streptococcus pneumoniae 943; outline: as §1
Escherichia coli [4] = assay: Antibacterial activity against Escherichia coli ATCC 25922 by standard dilution assay
Outline: (§2)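 Broth dilution MIC per NCCLS guidance. Compounds dissolved in DMSO, serially diluted in growth medium, inoculated and incubated at 35 °C. MIC80 taken as the first well showing roughly 80% less growth than the drug-free well. Each test run three times; values are means of replicates.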

Staphylococcus aureus [5] = assay: Ratio of erythromycin A MIC80 to compound MIC80 for methicillin-susceptible Staphylococcus aureus MSSA-1; outline: as §1
Escherichia coli [6] = assay: Antibacterial activity against Escherichia coli 236 by standard dilution assay; outline: as §2
Streptococcus pyogenes = assay: Antibacterial activity against Streptococcus pyogenes 447 by standard dilution assay; outline: as §2
Streptococcus pneumoniae [7] = assay: Antibacterial activity against Streptococcus pneumoniae 746 by standard dilution assay; outline: as §2
Staphylococcus aureus [8] = assay: Antibacterial activity against Staphylococcus aureus ATCC 25923 by standard dilution assay
Outline: (§3)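 Broth dilution MIC per NCCLS guidance. Compounds dissolved in DMSO, serially diluted in growth medium, inoculated and incubated at 35 °C. MIC80 read as the first well with about 80% less growth than the drug-free well. Erythromycin and azithromycin were run as positive controls. Each test was done three times, and values are means of the replicates.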

Staphylococcus aureus [9] = assay: Antibacterial activity against methicillin-resistant Staphylococcus aureus MRSA-1 by standard dilution assay; outline: as §3
Staphylococcus aureus [10] = assay: Antibacterial activity against methicillin-susceptible Staphylococcus aureus MSSA-1 by standard dilution assay; outline: as §3
Streptococcus pneumoniae [11] = assay: Antibacterial activity against Streptococcus pneumoniae 943 by standard dilution assay; outline: as §2

Row | SMILES | Ratio (Streptococcus pneumoniae [1]) | Ratio (Streptococcus pneumoniae [2]) | Ratio (Streptococcus pneumoniae [3]) | MIC80 (Escherichia coli [4]) | Ratio (Staphylococcus aureus [5]) | MIC80 (Escherichia coli [6]) | MIC80 (Streptococcus pyogenes) | MIC80 (Streptococcus pneumoniae [7]) | MIC80 (Staphylococcus aureus [8]) | MIC80 (Staphylococcus aureus [9]) | MIC80 (Staphylococcus aureus [10]) | MIC80 (Streptococcus pneumoniae [11])
1 | CC[C@H]1OC(=O)[C@H](C)[C@@H](O[C@H]2C[C@@](C)(OC)[C@@H](OC(=O)NCCO[C@@H]3O[C@H](CO)[C@@H](O)[C@H](O)[C@H]3O)[C@H](C)O2)[C@H](C)[C@@H](O[C@@H]2O[C@H](C)C[C@H](N(C)C)[C@H]2O)[C@](C)(O)C[C@@H](C)CN(C)[C@H](C)[C@H]2OC(=O)O[C@@]21C | 8 | 4 | 8 | 128 µg/mL (≈ 125 µM) | 8 | 64 µg/mL (≈ 62.5 µM) | 16 µg/mL (≈ 15.6 µM) | 2 µg/mL (≈ 1.95 µM) | 8 µg/mL (≈ 7.81 µM) | 16 µg/mL (≈ 15.6 µM) | 2 µg/mL (≈ 1.95 µM) | 1 µg/mL (≈ 0.976 µM)
2 | CC[C@H]1OC(=O)[C@H](C)[C@@H](O[C@H]2C[C@@](C)(OC)[C@@H](OC(=O)NCCO[C@@H]3O[C@H](CO)[C@H](O)[C@H](O)[C@H]3O)[C@H](C)O2)[C@H](C)[C@@H](O[C@@H]2O[C@H](C)C[C@H](N(C)C)[C@H]2O)[C@](C)(O)C[C@@H](C)CN(C)[C@H](C)[C@H]2OC(=O)O[C@@]21C | 8 | 4 | 8 | 128 µg/mL (≈ 125 µM) |  | 128 µg/mL (≈ 125 µM) | 64 µg/mL (≈ 62.5 µM) | 2 µg/mL (≈ 1.95 µM) | 32 µg/mL (≈ 31.2 µM) | 32 µg/mL (≈ 31.2 µM) | 4 µg/mL (≈ 3.91 µM) | 1 µg/mL (≈ 0.976 µM)
3 | CC[C@H]1OC(=O)[C@H](C)[C@@H](O[C@H]2C[C@@](C)(OC)[C@@H](OC(=O)NCCO[C@@H]3O[C@H](CO)[C@@H](O)[C@H](O)[C@@H]3O)[C@H](C)O2)[C@H](C)[C@@H](O[C@@H]2O[C@H](C)C[C@H](N(C)C)[C@H]2O)[C@](C)(O)C[C@@H](C)CN(C)[C@H](C)[C@H]2OC(=O)O[C@@]21C |  |  |  | 128 µg/mL (≈ 125 µM) |  | 64 µg/mL (≈ 62.5 µM) | 32 µg/mL (≈ 31.2 µM) | 4 µg/mL (≈ 3.91 µM) | 8 µg/mL (≈ 7.81 µM) | 8 µg/mL (≈ 7.81 µM) | 8 µg/mL (≈ 7.81 µM) | 4 µg/mL (≈ 3.91 µM)
4 | CC[C@H]1OC(=O)[C@H](C)[C@@H](O[C@H]2C[C@@](C)(OC)[C@@H](OC(=O)NCCO[C@@H]3OC[C@@H](O)[C@H](O)[C@H]3O)[C@H](C)O2)[C@H](C)[C@@H](O[C@@H]2O[C@H](C)C[C@H](N(C)C)[C@H]2O)[C@](C)(O)C[C@@H](C)CN(C)[C@H](C)[C@H]2OC(=O)O[C@@]21C |  |  |  | 256 µg/mL (≈ 257 µM) |  | 64 µg/mL (≈ 64.4 µM) | 16 µg/mL (≈ 16.1 µM) | 4 µg/mL (≈ 4.02 µM) | 8 µg/mL (≈ 8.05 µM) | 16 µg/mL (≈ 16.1 µM) | 16 µg/mL (≈ 16.1 µM) | 2 µg/mL (≈ 2.01 µM)
5 | CC[C@H]1OC(=O)[C@H](C)[C@@H](O[C@H]2C[C@@](C)(OC)[C@@H](OC(=O)NCCO[C@@H]3O[C@H](CO)[C@@H](O)[C@H]3O)[C@H](C)O2)[C@H](C)[C@@H](O[C@@H]2O[C@H](C)C[C@H](N(C)C)[C@H]2O)[C@](C)(O)C[C@@H](C)CN(C)[C@H](C)[C@H]2OC(=O)O[C@@]21C |  |  |  | 128 µg/mL (≈ 129 µM) |  | 64 µg/mL (≈ 64.4 µM) | 64 µg/mL (≈ 64.4 µM) | 8 µg/mL (≈ 8.05 µM) | 4 µg/mL (≈ 4.02 µM) | 8 µg/mL (≈ 8.05 µM) | 8 µg/mL (≈ 8.05 µM) | 4 µg/mL (≈ 4.02 µM)
6 | CC[C@H]1OC(=O)[C@H](C)[C@@H](O[C@H]2C[C@@](C)(OC)[C@@H](OC(=O)NCCO[C@@H]3O[C@@H](C)[C@H](O)[C@@H](O)[C@H]3O)[C@H](C)O2)[C@H](C)[C@@H](O[C@@H]2O[C@H](C)C[C@H](N(C)C)[C@H]2O)[C@](C)(O)C[C@@H](C)CN(C)[C@H](C)[C@H]2OC(=O)O[C@@]21C |  |  |  | 128 µg/mL (≈ 127 µM) | 8 | 128 µg/mL (≈ 127 µM) | 64 µg/mL (≈ 63.5 µM) | 8 µg/mL (≈ 7.93 µM) | 16 µg/mL (≈ 15.9 µM) | 8 µg/mL (≈ 7.93 µM) | 2 µg/mL (≈ 1.98 µM) | 4 µg/mL (≈ 3.97 µM)
7 | CC[C@H]1OC(=O)[C@H](C)[C@@H](O[C@H]2C[C@@](C)(OC)[C@@H](OC(=O)NCCO[C@@H]3O[C@H](CO)[C@@H](O[C@H]4O[C@H](CO)[C@@H](O)[C@H](O)[C@H]4O)[C@H](O)[C@H]3O)[C@H](C)O2)[C@H](C)[C@@H](O[C@@H]2O[C@H](C)C[C@H](N(C)C)[C@H]2O)[C@](C)(O)C[C@@H](C)CN(C)[C@H](C)[C@H]2OC(=O)O[C@@]21C |  |  |  | 256 µg/mL (≈ 216 µM) |  | 128 µg/mL (≈ 108 µM) | 32 µg/mL (≈ 27 µM) | 16 µg/mL (≈ 13.5 µM) | 32 µg/mL (≈ 27 µM) | 16 µg/mL (≈ 13.5 µM) | 16 µg/mL (≈ 13.5 µM) | 8 µg/mL (≈ 6.74 µM)
8 | CC[C@H]1OC(=O)[C@H](C)[C@@H](O[C@H]2C[C@@](C)(OC)[C@@H](OC(=O)NCCO[C@@H]3O[C@H](CO)[C@@H](O[C@@H]4O[C@H](CO)[C@@H](O)[C@H](O)[C@H]4O)[C@H](O)[C@H]3O)[C@H](C)O2)[C@H](C)[C@@H](O[C@@H]2O[C@H](C)C[C@H](N(C)C)[C@H]2O)[C@](C)(O)C[C@@H](C)CN(C)[C@H](C)[C@H]2OC(=O)O[C@@]21C |  |  |  | 256 µg/mL (≈ 216 µM) |  | 128 µg/mL (≈ 108 µM) | 64 µg/mL (≈ 53.9 µM) | 16 µg/mL (≈ 13.5 µM) | 16 µg/mL (≈ 13.5 µM) | 32 µg/mL (≈ 27 µM) | 32 µg/mL (≈ 27 µM) | 8 µg/mL (≈ 6.74 µM)
9 | CC[C@H]1OC(=O)[C@H](C)[C@@H](O[C@H]2C[C@@](C)(OC)[C@@H](O)[C@H](C)O2)[C@H](C)[C@@H](O[C@@H]2O[C@H](C)C[C@H](N(C)C)[C@H]2O)[C@](C)(O)C[C@@H](C)CN(C)[C@H](C)[C@@H](O)[C@]1(C)O [AZITHROMYCIN] |  |  |  | 256 µg/mL (≈ 342 µM) |  | 256 µg/mL (≈ 342 µM) | 32 µg/mL (≈ 42.7 µM) | 8 µg/mL (≈ 10.7 µM) | 16 µg/mL (≈ 21.4 µM) | 16 µg/mL (≈ 21.4 µM) | 2 µg/mL (≈ 2.67 µM) | 4 µg/mL (≈ 5.34 µM)
10 | CC[C@H]1OC(=O)[C@H](C)[C@@H](O[C@H]2C[C@@](C)(OC)[C@@H](O)[C@H](C)O2)[C@H](C)[C@@H](O[C@@H]2O[C@H](C)C[C@H](N(C)C)[C@H]2O)[C@](C)(O)C[C@@H](C)C(=O)[C@H](C)[C@@H](O)[C@]1(C)O [ERYTHROMYCIN] |  |  |  | 256 µg/mL (≈ 349 µM) |  | 256 µg/mL (≈ 349 µM) | 32 µg/mL (≈ 43.6 µM) | 16 µg/mL (≈ 21.8 µM) | 16 µg/mL (≈ 21.8 µM) | 16 µg/mL (≈ 21.8 µM) | 16 µg/mL (≈ 21.8 µM) | 8 µg/mL (≈ 10.9 µM)
